# Source: PubChem (several laboratories)
# Sampled rows, rich in hits. Any-hit rate of the full collection: about 4.3%.
# APP 5'UTR act – APP 5'UTR luciferase reporter activation. activation, % at 2 µM. actives 1% (n = 190,000). SH-SY5Y APP 5'UTR luciferase reporter, luminescence; zero percent = DMSO vehicle wells;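 active means activation above a set limit, based on mean plus 3 SD of controls, cut at about 140% in these data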
# STAT1 act – increases IFN-gamma driven STAT1 reporter signal; NIH 3T3 STAT1-luciferase reporter, luminescence; 100% = IFN-gamma alone, no compound; activation (% of control), % at 5.5 µM; actives 2.6% (n = 200,000);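 active means activation above the screen-wide mean activation plus 3 SD, cut at about 130% in these data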
# FLuc inh counter – inhibits firefly luciferase, flagging false hits in luciferase inhibition screens; inhibition, % at 10 µM; P08659; actives 1.5% (n = 200,000); ATPLite firefly luciferase biochemical luminescence, 10 min;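 active means inhibition above about 50% when tested at 10 µM, limit read from the data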
# Target sequence (P08659 whole entry, looked up): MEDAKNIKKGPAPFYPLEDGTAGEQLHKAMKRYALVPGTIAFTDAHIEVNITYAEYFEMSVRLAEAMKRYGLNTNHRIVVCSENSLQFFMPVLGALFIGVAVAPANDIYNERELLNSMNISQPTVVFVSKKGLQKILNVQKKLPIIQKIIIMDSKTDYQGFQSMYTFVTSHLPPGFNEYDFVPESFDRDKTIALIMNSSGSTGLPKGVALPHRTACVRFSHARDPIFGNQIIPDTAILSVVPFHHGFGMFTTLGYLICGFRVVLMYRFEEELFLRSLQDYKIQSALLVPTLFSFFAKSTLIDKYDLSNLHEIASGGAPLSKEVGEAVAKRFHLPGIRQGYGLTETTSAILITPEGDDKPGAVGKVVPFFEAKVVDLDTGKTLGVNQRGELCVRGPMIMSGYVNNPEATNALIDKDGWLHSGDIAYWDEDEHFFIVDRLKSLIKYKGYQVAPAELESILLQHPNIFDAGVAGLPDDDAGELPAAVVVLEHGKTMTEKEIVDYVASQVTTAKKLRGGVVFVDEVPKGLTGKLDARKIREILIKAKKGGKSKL
# NF-kB neuron act – raises NF-kB expression in human neuronal cells; NF-kB reporter expression; hits give high values; fold change at 12.5 µM; actives 1.6% (n = 190,000); in the data active means fold change above about 3.3
# FLuc stim CS – firefly luciferase counter-screen for stimulation assays. P08659. ATPlite luciferase biochemical, luminescence, 10 min; 0 = ATP-free wells, 1 = DMSO control. activation factor at 10 µM. 200,000 tested, under 10 active. AID 1027;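 active means luciferase activation factor, scaled between plate controls, of at least 2 with compound at 10 µM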
#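 Assay system: Luciferase/luciferin detection reagent, cell-free biochemical luciferase assay / Read-out: luciferase activation / Benchmarks: No-ATP low control, compound-free enzyme-plus-ATP high control / Medium: PBS buffer for ATP / Detection: luminescence measurement of luciferase light output / Schedule: 10 min at ambient temperature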
# Numbers stand for hits; i = inactive; nt = no result shown.
SMILES,APP 5'UTR act,STAT1 act,FLuc inh counter,NF-kB neuron act,FLuc stim CS
CC(=O)N(Cc1ccco1)c1nc(C(=O)Nc2ccc(Cl)cc2)c(C)s1,i,i,i,i,i
CCN(CC)c1ccc(S(=O)(=O)N(CC)CC)cc1NC(=O)c1cccnc1,i,i,i,i,i
CCOC(=O)c1c(C)[nH]c(C(=O)COC(=O)C2CC2C)c1C (stereo unspecified),180,150,i,4.1,i
Cc1nc2sc(-c3ccccc3)nn2c(=O)c1Br,i,147,i,4.5,i
Cc1nn(CCc2nc(-c3ccco3)cs2)c2[nH]c(=O)cc(C(F)(F)F)c12,i,i,i,i,i
C#CCONC(=O)c1cc(OCC(F)(F)F)ccc1OCC(F)(F)F,i,i,i,i,i
COCCN1C(=O)/C(=C/c2ccc(N3CCCC3)cc2C)SC1=S,i,i,i,i,i
CC(C)Oc1cc(O)c2c(=O)c(-c3ccc(O)cc3)coc2c1,164,i,i,9,i
CC(C)(C)NC(=O)c1nc2nc(-c3ccccc3)cc(C(F)(F)F)n2n1,i,i,i,i,i
O=C1/C(=C/N(C(=O)c2ccco2)c2ccc(Br)cc2)Sc2ccccc21,i,i,83,i,i
O=C(COc1ccc([N+](=O)[O-])cc1)Nc1ccccc1N1CCCC1,i,i,i,i,i
CCOC(=O)c1c(C)[nH]c(C(=O)COC(=O)c2[nH]c(C)c(C(C)=O)c2C)c1C,i,i,i,i,i
COc1cc([N+](=O)[O-])ccc1N=Nc1c(N)[nH]n(-c2ccccc2)c1=O,i,i,i,i,i
O=C(Nc1ccccn1)c1ccc(NC(=O)c2ccco2)cc1,159,129,i,i,i
O=C(COC(=O)Cc1ccccc1F)Nc1ccc(SC(F)F)cc1,i,i,i,i,i
CC(C)c1ccc(/C=N/NC(=O)c2cccc(S(=O)(=O)N3CCOCC3)c2)cc1,i,i,i,i,i
CC(C)C(=O)Nc1ccc2oc(-c3cc(F)c(F)cc3Cl)nc2c1,i,i,i,i,i
CCOc1ccc(C(=O)NCCCN2CCOCC2)cc1OCC,i,i,i,i,i
NC(=NC(=O)c1ccccc1)N1N=CCC1c1ccccc1 (stereo unspecified),i,i,i,i,i
CN(C)c1cccc(C(=O)Nc2cccc(F)c2)c1,i,132,i,i,i
CCOc1ccccc1-c1nc(-c2cc3ccc(C)cc3[nH]c2=O)no1,i,i,i,i,i
CC1Cn2c(nc(=O)c3c2NCN(CCc2ccccc2)C3)S1 (stereo unspecified),i,i,i,i,i
CS(=O)(=O)N1CCc2cc(C(=O)OCC(=O)c3ccccc3)ccc21,i,156,i,4,i
CCOc1cccc2cc(-c3cn4cc(C)ccc4n3)c(=O)oc12,i,141,68,3.5,i
c1ccc(-c2csc(Nc3ccc4c(c3)OCCO4)n2)cc1,187,139,i,4.8,i
SMILES,APP 5'UTR act,STAT1 act,FLuc inh counter,NF-kB neuron act,FLuc stim CS
O=C(Nc1ccc2c(c1)OCO2)OCc1ccccc1,140,135,i,5.1,i
Clc1ccc(-c2cnc3ccccc3n2)cc1,135,i,i,3.3,i
CC1(C)CC(=O)c2sc(NC(=O)c3cccs3)nc2C1,i,i,95.0,3.44,i
CCOC(=O)c1cnn(-c2ccccc2)c1N,i,i,i,i,i
CN=c1scc(-c2ccccc2F)n1/N=C/c1ccc(O)c(O)c1O,i,i,98,i,i
Cc1ccccc1-c1cc(-c2ccccc2O)n[nH]1,158,i,i,7.7,i
CC(=O)NCCOc1ccc2oc3ccccc3c2c1,i,130,i,i,i
CC(C)CC(c1nnnn1C1CCCC1)N1CCC(C(N)=O)CC1 (stereo unspecified),i,i,i,i,i
Cc1ccc(C(=O)c2cc3ccccc3o2)cc1C,i,136,i,3.7,i
CCOC(=O)NC(=O)CSc1nc(C)cc(C)c1C#N,i,i,i,3.41,i
O=C(CSc1ccc(Cl)cc1)N/N=C/c1cccnc1,i,i,i,i,i
O=C(Nc1ccccc1C(=O)O)c1ccc2ccccc2n1,i,i,56.0,i,i
CC(C)c1ccc2oc(-c3ccc(N)cc3)nc2c1,i,i,88,3.4,i
CCN(CC)c1ccc(C=Nc2ccc(N(C)C)cc2)c(O)c1,i,130,i,i,i
O=C(NC(=S)Nc1nc2ccccc2s1)c1ccco1,143,130,80,i,i
COc1ccc2sc(NC(=O)c3ccco3)nc2c1,i,i,88,i,i
Nc1nc(CSC(=S)N2CCCCC2)nc(Nc2ccccc2)n1,i,136,i,i,i
CC1CCN(C(=O)C2CC(c3ccc(F)cc3)=NO2)CC1 (stereo unspecified),i,129,i,i,i
COc1ccc(C2=CC(=O)C=CC2=O)cc1,i,nt,nt,nt,nt
COC(=O)CSc1nc2ccccc2o1,i,i,i,i,i
O=C(c1cc(-c2cccs2)on1)N1CCN(c2ccc(F)cc2)CC1,i,i,i,3.4,i
O=C(/C=C/c1ccc2c(c1)OCO2)Nc1nc(-c2ccc(F)cc2)cs1,i,i,i,i,i
COc1ccc(NC(=S)N2CCNC(=O)C2CC(=O)Nc2ccc(C)cc2)cc1 (stereo unspecified),i,i,i,i,i
CCOC(=O)c1ccc(Nc2ncnc3nc[nH]c23)cc1,i,i,50.5,i,i
CCC1=NN(C(=O)Cc2ccc([N+](=O)[O-])cc2)C(O)(C(C)(C)C)C1 (stereo unspecified),i,i,i,3.5,i
SMILES,APP 5'UTR act,STAT1 act,FLuc inh counter,NF-kB neuron act,FLuc stim CS
Cc1cc(C)cc(N(CC(=O)NCc2ccco2)S(=O)(=O)c2c(C)noc2C)c1,i,i,i,i,i
C/C(=N/NC(=O)c1cc(-c2ccc(Br)s2)[nH]n1)c1ccco1,i,i,i,i,i
Cc1ccc(-n2c(C)cc(C(=O)NS(=O)(=O)c3ccc(C)cc3)c2C)cc1,i,i,i,i,i
CCOC(=O)N1CCN(Cc2cc(Cl)c3cccnc3c2O)CC1,i,i,i,i,i
O=C(CNC(=O)c1ccccc1)OCc1nc2ccccc2s1,i,139,i,i,i
O=c1[nH]c(CSc2ccccn2)nc2c1oc1ccccc12,i,i,61,i,i
Cc1ccc(N2Cc3ccccc3C2=S)cc1,201,136,76,6.8,i
COc1ccc(NC(=O)C2CCCN(S(=O)(=O)c3ccc4c(c3)oc(=O)n4C)C2)c(OC)c1 (stereo unspecified),i,i,i,i,i
Cc1nn(Cc2cccc(F)c2)c(C)c1NC(=O)c1ccc(COc2ccccc2Cl)cc1,i,i,i,i,i
CCOc1ccc(NC(=O)c2ccc(NC(=O)CSc3nc4ccccc4c(=O)[nH]3)cc2)cc1,i,i,i,i,i
O=C(Nc1ccc(Cl)cn1)C1CCCN1S(=O)(=O)c1ccccc1 (stereo unspecified),i,i,i,i,i
Cc1cccc(-c2noc(CSc3ccccc3)n2)c1,i,145,i,i,i
CC(C)Cc1cc(C(=O)Nc2sc3c(c2C#N)CCCC3)no1,i,i,i,i,i
